Compound activity as filed in PubChem.
MT1-MMP act inh: MT1-MMP (human) activation inhibition; HT1080 RFP-PRO-GFP cells, GFP/RFP ratio fluorescence, overnight; percent of plate control window, DMSO zero; GFP/RFP ratio change, % at 20 µM; 0.061% of 360,000 active;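 active = GFP/RFP ratio change of at least 30% with cell ATP level not reduced by more than half and red fluorescence within 50% of control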
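Assay system: HT1080 cells carrying an RFP-PRO-GFP reporter | Dosing: Single dose of 20 µM compound, 1% DMSO final | Incubation: Cells overnight before dosing, compound overnight, 37 °C, 5% CO2 | Evaluation: GFP/RFP fluorescence ratio | Control set: DMSO and RFP-L50D-GFP cell wells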
MLLE-PAM2 inh: blocks PAM2 peptide binding to the PABP1 MLLE domain; GST-MLLE / FITC-PAM2 fluorescence polarization; P11940; inhibition, % at 20 µM; 0.36% of 360,000 active; in the data active = inhibition above about 35%, passing the limit was not always enough;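 note: plate controls were DMSO wells with GST-MLLE for no effect and wells lacking GST-MLLE protein for full effect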
Target sequence (P11940 whole entry, looked up, the tested form may be a part): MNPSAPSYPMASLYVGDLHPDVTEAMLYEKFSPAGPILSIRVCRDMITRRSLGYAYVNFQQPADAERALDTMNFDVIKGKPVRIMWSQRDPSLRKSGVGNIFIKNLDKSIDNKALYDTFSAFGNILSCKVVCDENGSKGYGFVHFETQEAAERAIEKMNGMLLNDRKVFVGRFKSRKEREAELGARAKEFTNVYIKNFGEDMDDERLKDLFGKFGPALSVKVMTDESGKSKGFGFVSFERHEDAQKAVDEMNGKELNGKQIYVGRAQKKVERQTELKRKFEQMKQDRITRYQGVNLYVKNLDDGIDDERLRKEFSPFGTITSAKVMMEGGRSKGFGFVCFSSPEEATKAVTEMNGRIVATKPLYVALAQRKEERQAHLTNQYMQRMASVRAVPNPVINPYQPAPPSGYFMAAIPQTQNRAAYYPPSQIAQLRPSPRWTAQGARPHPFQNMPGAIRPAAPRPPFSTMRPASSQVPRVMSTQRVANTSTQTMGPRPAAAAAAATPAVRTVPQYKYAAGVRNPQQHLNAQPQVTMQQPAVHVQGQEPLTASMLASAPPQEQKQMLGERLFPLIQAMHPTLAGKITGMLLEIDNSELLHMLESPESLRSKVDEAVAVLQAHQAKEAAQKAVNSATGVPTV
SKN-1 block: C. elegans SKN-1 inhibition; C. elegans VP596 Pgst-4::GFP/RFP ratio, acrylamide-induced, 24 h; inhibition, % at 21.8 µM; 0.49% of 360,000 active; AID 624304;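 active = interference check ratio from 0.5 to 1.5 plus GFP to RFP signal ratio inhibition reaching or exceeding a fixed threshold, cut at about 30% in these data, passing the limit was not always enough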
PABP polyA inh: PABP-poly(A) binding inhibition | 1% of 290,000 active | PABP-poly(A) RNA binding, fluorescence polarization | calls only at 35 µM | P11940;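 note: calls also rest on retests at 20 µM and on dose response follow-up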
eIF4H FP inh: inhibitors of RNA binding by human eIF4H; AID 2012; eIF4H fluorescence polarization binding assay; inhibition, % at 35 µM; 0.94% of 290,000 active;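 note: calls also rest on retests at 20 µM and on dose response follow-up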
* hit, by the source's call; i = inactive; u = inconclusive; x = no result shown; + = active, no number. Sampled rows, rich in hits. Any-hit rate of the full collection: about 1.8%. Unless noted, the rule behind the calls is not given here.

SMILES	MT1-MMP act inh	MLLE-PAM2 inh	SKN-1 block	PABP polyA inh	eIF4H FP inh
c1ccc(-c2csc(N3CCOCC3)n2)cc1	-2	-11	19	i	-9
CCOC(=O)C[C@@H]1OC[C@H](C)N1S(=O)(=O)c1ccc(C)cc1	4	x	0	x	x
CC1CCCN(S(=O)(=O)c2ccc(NC(=O)C3CCN(C(=O)C(C)(C)C)CC3)cc2)C1 (stereo unspecified)	6	-7	-8	x	x
CCOC(=O)c1c(OCC)[nH]c2c1cc(O)c1ccccc12	15	26	3	+	72*
N/C(=N\OC(=O)c1ccc(Br)o1)c1cccnc1	-1	2	42*	i	8
Cc1ccc(NC(=O)COc2ccc(/C=C3/SC(=Nc4ccccc4)N(Cc4cccnc4)C3=O)cc2)cc1	0	-18	-13	+	58*
CC(=O)c1ccc(-c2ccc(/C=C(/Sc3n[nH]c(C)n3)C(=O)O)o2)cc1	-14	-124	0	i	18
COc1ccc(S(=O)(=O)N2CCCCCC2)cc1NC(=O)CN1C(=O)CNC1=O	4	-28	-2	x	x
COCCN1C[C@@H](CO)O[C@@H](n2cnc3c(NC4CC4)ncnc32)C1	4	-22	6	x	x
Cc1c(N2C(=O)/C(=C\c3ccccc3O)SC2=S)c(=O)n(-c2ccccc2)n1C	-2	22	15	i	-6
Cc1ccc2nc(CSc3nnc(Nc4ccccc4F)s3)cc(=O)n2c1	-2	-8	6	+	70*
COc1ccc(C(C)=O)cc1CN1C(=O)C(C)ON=C1c1cccc(C(F)(F)F)c1 (stereo unspecified)	2	-5	35*	x	x
CC(C)(C)c1ccc2c(c1)OC(C(=O)N/N=C\c1ccc(-c3cccc(C(=O)O)c3)o1)CO2 (stereo unspecified)	-1	2	-1	+	73*
COc1ccc(C2=Nc3ccccc3NC(=O)C2N(C(=O)c2cnc(C)cn2)c2ccc(N3CCOCC3)cc2)cc1 (stereo unspecified)	1	-10	6	x	x
COc1ccccc1C(N)=S	4	40*	-6	i	0
O=C(C[n+]1ccccc1)c1ccc(NC(=O)c2ccccc2)cc1	-2	-121	8	+	-5
N#C/C(C(=O)NCc1ccco1)=C1/SC(Cc2ccc(F)cc2)C(=O)N1c1ccccc1 (stereo unspecified)	-8	9	7	i	-5
CCOC(=O)C1=C(O)/C(=C/c2ccccn2)SC1=Nc1ccc(Cl)cc1	-11	-4	7	i	+
CCOC(=O)C1CCN(C(=O)c2[nH]c(C(F)(F)F)nc2-c2ccccc2)CC1	-3	-7	-14	x	x
CC1CCCN(C2(O)C(=O)Nc3ccc(Cl)cc32)C1 (stereo unspecified)	-6	-5	6	i	11
Cc1cc(C2CCCCC2)n(O)c(=O)c1	1	2	12	x	x
N#Cc1ccc(OCC(=O)Nc2ccccc2NS(=O)(=O)c2cccs2)cc1	-4	-4	9	+	53*
O=[N+]([O-])c1ccc(-c2c(-c3ccccc3)ncc3cc(F)ccc23)cc1	2	-14	15	x	x
NS(=O)(=O)c1ccc(NC(=S)NCCc2ccccc2)cc1	4	24	8	i	11
COC(=O)CN1C(=S)N(Cc2ccccc2)C(=O)C1CC(=O)Nc1ccc(Br)cc1 (stereo unspecified)	2	-7	39*	i	-8
SMILES	MT1-MMP act inh	MLLE-PAM2 inh	SKN-1 block	PABP polyA inh	eIF4H FP inh
O=C(c1cc(COc2ccc(F)cc2Cl)on1)N1CCCCCC1	1	-3	38*	i	2
CC1(C(=O)NS(=O)(=O)c2cccc(C#N)c2)CCN1C(=O)C1(c2ccc(Cl)cc2)CCC1 (stereo unspecified)	2	8	8	x	x
CCCC1=NN2C(=N)/C(=C\c3ccc(OCCOc4ccc(NC(C)=O)cc4)c(OC)c3)C(=O)N=C2S1	-6	-24	33	i	-8
CC(=O)Nc1cc(NC(C)=O)cc(C(=O)OCC(=O)N2CC(C)OC(C)C2)c1 (stereo unspecified)	2	0	36*	i	9
CNC(=S)N/N=C/c1ccc(-c2cccc(C(=O)O)c2)o1	-2	8	-7	i	-6
O=C(O)C1Nc2ccc(Br)cc2C2C=CCC12 (stereo unspecified)	8	18	13	+	105*
CNC(=O)c1c(NC(=O)c2ccc(N3C(=O)CCC3=O)cc2)sc2c1CCC(C)C2 (stereo unspecified)	-2	-7	41*	i	-2
CC(Oc1ccc2ccc(=O)oc2c1)C(=O)NC(Cc1c[nH]c2ccc(O)cc12)C(=O)O (stereo unspecified)	1	-14	8	i	87*
CC1(C)CC(=O)C2=C(C1)NC(SCC(N)=O)=C(C#N)C21CCCCC1	-4	36*	-17	i	2
O=C(CN1CCc2ccccc2C1)Nc1ccccc1C(=O)NC1CC1	3	7	2	x	x
C=CCNC(=O)[C@H]1N2C(=O)c3ccccc3C2SC1(C)C (stereo partly specified)	0	24	2	i	2
O=S(=O)(Nc1cccc(S(=O)(=O)N2CCCC2)c1)c1cccc(Br)c1	-1	-8	2	x	x
O=C(NN1C(=O)/C(=C/c2ccc(O)cc2)SC1=S)c1ccccc1O	-12	-148	-1	+	63
Clc1ccccc1-c1nnc(-c2ccccc2Cl)o1	-2	-3	67*	i	-3
Cc1nn(-c2ccccc2)c(Cl)c1/C=N/Nc1ccc(S(=O)(=O)Nc2ccccc2C(=O)O)cc1[N+](=O)[O-]	17	-7	3	+	92*
CC1=C(C)C(O)N(Cc2ccccc2)C1=O (stereo unspecified)	-1	13	21	i	-5
O=C(c1ccccc1)c1ccccc1N1C(=O)C=CC1=O	1	39*	8	i	-11
O=c1cccccc1NN=C1CCCCC1	-6	-16	5	+	82*
CC(C)CCNC(=O)NC(=O)COc1c(F)c(F)cc(F)c1F	3	-4	60*	i	-6
Fc1ccc(F)c(C2=NNC(=NCC3CCCO3)SC2)c1 (stereo unspecified)	-4	64*	-4	i	-13
COc1ccc(C(=O)CSc2nnc(-c3ccco3)n2C)cc1	2	-3	10	i	-1
COc1cc2c(cc1OC)/C(=C/C(=O)OCc1ccccc1)OC2	8	x	3	x	x
COc1ccc(NC(=S)c2ccc3ccccc3n2)cc1	-6	38*	5	i	-12
COc1ccccc1C(=O)Nc1ccc(Br)cc1C	-8	-2	54*	i	16
CCOC(=O)c1ccc2c(c1)C1C=CCC1C(C(=O)OCC)N2 (stereo unspecified)	-1	20	-9	i	30
C[C@@H]1CN([C@@H](C)CO)C(=O)CCCn2nncc2CO[C@H]1CN(C)C	-1	6	-18	x	x
O=C(c1ccc(Cl)c([N+](=O)[O-])c1)N1CCCc2ccccc21	-2	4	-4	i	1
CN(C)c1ccc(N/C=C/C(=O)c2ccco2)cc1	6	-38	39*	i	3
CCOC(=O)c1c(C)c(C)n2c1NC(=O)C2	-1	-53	46*	x	x
O=C(O)CCCC(=O)Nc1ccc(N2CCCC2)cc1	1	13	-1	i	69*
